In brackets after ≈: the same amount, converted by molar mass.
Columns and labels:
MCF7 [1] = assay: Cytotoxicity against estrogen receptor-positive human MCF7 cells assessed as inhibition of cell proliferation after 24 hrs by MTT assay; assay type: functional, cell-based
Procedure, shortened: (§1)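 MTT assay on MCF-7 human breast cancer cells, Taxol as reference; percentage inhibition of cell proliferation read at graded concentrations from 0.1 to 50 μg/mL (typically five or six levels per compound); IC50 in μg/mL derived from the inhibition series.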

Bacillus subtilis [2] = assay: Antibacterial activity against Bacillus subtilis after 18 to 24 hrs by broth microdilution method; assay type: functional
MCF7 [3] = assay: Cytotoxicity against estrogen receptor-positive human MCF7 cells assessed as inhibition of cell proliferation at 5 ug/ml after 24 hrs by MTT assay; assay type: functional; settings: MCF7, 24 h; procedure, shortened: as §1
Pseudomonas aeruginosa [4] = assay: Antibacterial activity against Pseudomonas aeruginosa at 100 ug/[…] after 24 hrs by agar diffusion method; assay type: functional
Procedure, shortened: (§2)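 Single-concentration antibacterial screen at 100 μg/50 μL per test against the standard bacterial strains.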

MCF7 [5] = assay: Cytotoxicity against estrogen receptor-positive human MCF7 cells assessed as inhibition of cell proliferation at 10 ug/ml after 24 hrs by MTT assay; assay type: functional; settings: MCF7, 24 h; procedure, shortened: as §1
MCF7 [6] = assay: Cytotoxicity against estrogen receptor-positive human MCF7 cells assessed as inhibition of cell proliferation at 50 ug/ml after 24 hrs by MTT assay; assay type: functional; settings: MCF7, 24 h; procedure, shortened: as §1
MCF7 [7] = assay: Cytotoxicity against estrogen receptor-positive human MCF7 cells assessed as inhibition of cell proliferation at 1 ug/ml after 24 hrs by MTT assay; assay type: functional; settings: MCF7, 24 h; procedure, shortened: as §1
Staphylococcus aureus [8] = assay: Antibacterial activity against Staphylococcus aureus at […] after 24 hrs by agar diffusion method; assay type: functional; procedure, shortened: as §2
Staphylococcus aureus [9] = assay: Antibacterial activity against Staphylococcus aureus after 18 to 24 hrs by broth microdilution method; assay type: functional
Pseudomonas aeruginosa [10] = assay: Antibacterial activity against Pseudomonas aeruginosa after 18 to 24 hrs by broth microdilution method; assay type: functional
Escherichia coli [11] = assay: Antibacterial activity against Escherichia coli after 18 to 24 hrs by broth microdilution method; assay type: functional
MCF7 [12] = assay: Cytotoxicity against estrogen receptor-positive human MCF7 cells assessed as inhibition of cell proliferation at 25 ug/ml after 24 hrs by MTT assay; assay type: functional; settings: MCF7, 24 h; procedure, shortened: as §1
Bacillus subtilis [13] = assay: Antibacterial activity against Bacillus subtilis at […] after 24 hrs by agar diffusion method; assay type: functional; procedure, shortened: as §2
Escherichia coli [14] = assay: Antibacterial activity against Escherichia coli at […] after 24 hrs by agar diffusion method; assay type: functional; procedure, shortened: as §2
Rattus norvegicus [15] = assay: Antiinflammatory activity in Wistar rat assessed as protection against carrageenan-induced paw edema at 100 mg/kg, po administered 1 hr before carrageenan challenge measured after 3 hrs; assay type: functional
Rattus norvegicus [16] = assay: Antiinflammatory activity in Wistar rat assessed as protection against carrageenan-induced paw edema at 100 mg/kg, po administered 1 hr before carrageenan challenge measured after 1 hr; assay type: functional
Rattus norvegicus [17] = assay: Antiinflammatory activity in Wistar rat assessed as protection against carrageenan-induced paw edema at 100 mg/kg, po administered 1 hr before carrageenan challenge measured after 2 hrs; assay type: functional
Rattus norvegicus [18] = assay: Antiinflammatory activity in Wistar rat assessed as protection against carrageenan-induced paw edema at 100 mg/kg, po administered 1 hr before carrageenan challenge measured after 30 mins; assay type: functional
Rattus norvegicus [19] = assay: Antiinflammatory activity in Wistar rat assessed as protection against carrageenan-induced paw edema at 100 mg/kg, po administered 1 hr before carrageenan challenge measured after 4 hrs; assay type: functional
[20] = Homo sapiens, MCF7, 24 h, read-out: IC50

| Compound | IC50 (MCF7 [1]; mcf7) | MIC (Bacillus subtilis [2]) | IC50 (MCF7 [1]; [20]) | inhibition at 5 µg/mL (MCF7 [3]) | inhibition zone (IZ) (Pseudomonas aeruginosa [4]) | inhibition at 10 µg/mL (MCF7 [5]) | inhibition at 50 µg/mL (MCF7 [6]) | inhibition at 1 µg/mL (MCF7 [7]) | inhibition zone (IZ) (Staphylococcus aureus [8]) | MIC (Staphylococcus aureus [9]) | MIC (Pseudomonas aeruginosa [10]) | MIC (Escherichia coli [11]) | inhibition at 25 µg/mL (MCF7 [12]) | inhibition zone (IZ) (Bacillus subtilis [13]) | inhibition zone (IZ) (Escherichia coli [14]) | Activity (Rattus norvegicus [15]) | Activity (Rattus norvegicus [16]) | Activity (Rattus norvegicus [17]) | Activity (Rattus norvegicus [18]) | Activity (Rattus norvegicus [19]) |
| --- | --- | --- | --- | --- | --- | --- | --- | --- | --- | --- | --- | --- | --- | --- | --- | --- | --- | --- | --- | --- |
| CC(=O)O[C@H]1C(=O)[C@@]2(C)[C@H]([C@H](OC(=O)c3ccccc3)[C@]3(O)C[C@H](OC(=O)[C@H](O)[C@@H](NC(=O)c4ccccc4)c4ccccc4)C(C)=C1C3(C)C)[C@]1(OC(C)=O)CO[C@@H]1C[C@@H]2O [PACLITAXEL] | 15 nM |  |  |  |  |  |  |  |  |  |  |  |  |  |  |  |  |  |  |  |
| Cc1[nH]nc2c1C(c1c(F)c(F)c(F)c(F)c1F)C(C#N)=C(N)O2 (stereo not drawn) |  | 3.12 µg/mL (≈ 9.13 µM) | 45.5 µg/mL | 6.96% | 15 mm | 16.2% | 65.6% | 1.1% | 18 mm | 3.12 µg/mL (≈ 9.13 µM) | 1.56 µg/mL (≈ 4.56 µM) | 1.56 µg/mL (≈ 4.56 µM) | 45.1% | 15 mm | 14 mm |  |  |  |  |  |
| Cc1nn(-c2ccccc2)c2c1C(c1cccc(Oc3ccccc3)c1)C(C#N)=C(N)O2 (stereo not drawn) |  | 6.25 µg/mL (≈ 14.9 µM) |  |  |  |  |  |  | 15 mm | 3.12 µg/mL (≈ 7.43 µM) | 3.12 µg/mL (≈ 7.43 µM) | 6.25 µg/mL (≈ 14.9 µM) |  |  | 18 mm |  |  |  |  |  |
| Cc1[nH]nc2c1C(c1ccc(O)cc1)C(C#N)=C(N)O2 (stereo not drawn) |  |  |  |  | 15 mm |  |  |  | 13 mm |  |  |  |  |  | 15 mm |  |  |  |  |  |
| Cc1[nH]nc2c1C(c1cccc(Oc3nc(Cl)c(Cl)cc3Cl)c1)C(C#N)=C(N)O2 (stereo not drawn) |  | 6.25 µg/mL (≈ 13.9 µM) | 42.8 µg/mL | 16.3% | 15 mm | 34.6% | 50.1% | 0.41% | 16 mm | 6.25 µg/mL (≈ 13.9 µM) | 6.25 µg/mL (≈ 13.9 µM) | 3.12 µg/mL (≈ 6.96 µM) | 42.4% | 21 mm | 23 mm | 70.9% | 47.2% | 64.3% | 23.5% | 53.8% |
| Cc1nn(-c2ccccc2)c2c1C(c1ccc(O)cc1)C(C#N)=C(N)O2 (stereo not drawn) |  | 6.25 µg/mL (≈ 18.1 µM) | 47.5 µg/mL | 5.96% | 15 mm | 22.9% | 50.2% | 2.1% | 15 mm | 6.25 µg/mL (≈ 18.1 µM) | 3.12 µg/mL (≈ 9.07 µM) | 12.5 µg/mL (≈ 36.3 µM) | 30.8% | 17 mm | 16 mm | 56.9% | 30.5% | 43.8% | 11.7% | 50.5% |
| Cc1[nH]nc2c1C1(C(=O)Nc3ccccc31)C(C#N)=C(N)O2 (stereo not drawn) |  |  |  | -3.16% | 10 mm | 0.51% | -4.93% | -1.26% | 13 mm |  |  |  | -5.9% | 11 mm | 12 mm | 69.8% | 36.1% | 54.7% | 23.5% | 51.6% |
| Cc1nn(-c2ccccc2)c2c1C(c1ccc([N+](=O)[O-])cc1)C(C#N)=C(N)O2 (stereo not drawn) |  |  | 15.1 µg/mL | 12.5% | 8 mm | 30.8% | 96.4% | 2.04% | 8 mm |  |  |  | 85.5% | 7 mm | 15 mm |  |  |  |  |  |
| Cc1nn(-c2ccccc2)c2c1C(c1cccc(Oc3nc(Cl)c(Cl)cc3Cl)c1)C(C#N)=C(N)O2 (stereo not drawn) |  | 6.25 µg/mL (≈ 11.9 µM) |  |  | 16 mm |  |  |  | 16 mm | 6.25 µg/mL (≈ 11.9 µM) | 6.25 µg/mL (≈ 11.9 µM) | 12.5 µg/mL (≈ 23.8 µM) |  | 15 mm | 14 mm |  |  |  |  |  |
| COc1ccc(C2C(C#N)=C(N)Oc3c2c(C)nn3-c2ccccc2)cc1 (stereo not drawn) |  |  |  | 4.19% | 6 mm | 8.99% | 30% | 0.76% | 5 mm |  |  |  | 11.6% | 4 mm | 10 mm | 52.6% | 25% | 39.7% | 11.7% | 45% |
| Cc1[nH]nc2c1C(c1ccc(C3C(C#N)=C(N)Oc4n[nH]c(C)c43)cc1)C(C#N)=C(N)O2 (stereo not drawn) |  |  |  | 23.4% |  | 24.4% | 26.7% | 11.4% |  |  |  |  | 24.8% |  |  |  |  |  |  |  |
| Cc1[nH]nc2c1C(c1cccnc1)C(C#N)=C(N)O2 (stereo not drawn) |  |  | 35.4 µg/mL | 10.1% |  | 16.3% | 75% | 0.41% |  |  |  |  | 25.2% |  |  |  |  |  |  |  |
| CC(C)Cc1ccc(C(C)C(=O)O)cc1 (stereo not drawn) [IBUPROFEN] |  |  |  |  |  |  |  |  |  |  |  |  |  |  |  | 72.3% | 41.6% | 52.7% | 38% | 64.4% |
| Cc1ccc(C2C(C#N)=C(N)Oc3[nH]nc(C)c32)cc1 (stereo not drawn) |  |  |  |  | 15 mm |  |  |  | 10 mm |  |  |  |  | 10 mm |  |  |  |  |  |  |
| Cc1nn(-c2ccccc2)c2c1C1(C(C#N)=C(N)O2)c2ccccc2-c2ccccc21 |  |  |  |  | 16 mm |  |  |  | 12 mm |  |  |  |  | 11 mm | 13 mm | 65.5% | 30.5% | 45.2% | 23.5% | 56.6% |
| Cc1nn(-c2ccccc2)c2c1C(c1ccccc1)C(C#N)=C(N)O2 (stereo not drawn) |  |  | 25.8 µg/mL | 22.4% | 9 mm | 26.9% | 84.1% | 1.67% | 6 mm |  |  |  | 55.5% | 8 mm | 14 mm | 53.7% | 27.7% | 42.4% | 11.7% | 48.3% |
| Cc1[nH]nc2c1C1(C(C#N)=C(N)O2)c2ccccc2-c2ccccc21 |  |  |  |  | 17 mm |  |  |  | 10 mm |  |  |  |  | 10 mm | 10 mm |  |  |  |  |  |
| O=C(O)c1cn(C2CC2)c2cc(N3CCNCC3)c(F)cc2c1=O [CIPROFLOXACIN] |  | 1.56 µg/mL (≈ 4.71 µM) |  |  |  |  |  |  |  | 1.56 µg/mL (≈ 4.71 µM) | 1.56 µg/mL (≈ 4.71 µM) |  |  |  |  |  |  |  |  |  |

Reference: ChEMBL document CHEMBL2062449, “Eco-friendly synthesis and biological evaluation of substituted pyrano[2,3-c]pyrazoles” (Bioorg Med Chem Lett, 2012)
